These results are taken from ChEMBL document CHEMBL1155205, “Structure-activity relationship of isoform selective inhibitors of Rac1/1b GTPase nucleotide binding” (Bioorg Med Chem Lett, 2009).

The inhibition is the share of the control response that was lost under treatment. As usually defined, the IC50 is the point on the concentration scale where inhibition reaches its midpoint.

Counter-ions that a name gives are not always drawn.

The target in assay [1] is T1, Cell division control protein 42 homolog (Homo sapiens, UniProt P60953). In words: Inhibition of Cdc42 GTPase activity assessed as incorporation of BODIPY-GTP at 50 uM after 40 mins by nucleotide binding competition assay. In outline: (§1)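 Bacterially expressed GST-Cdc42 preincubated 10 min at 20 °C in 20 mM Tris pH 8.6, 50 mM NaCl, 1 mM MgCl2. No GEF was added (intrinsic exchange). BODIPY-GTP was then added with or without compound. Fluorescence was read at ex 485/em 538 nm before and after addition. Maximal RFU at 40 min was compared with control. Means of at least three independent experiments, with SEM.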
Target sequence in this assay (P60953 whole entry, looked up): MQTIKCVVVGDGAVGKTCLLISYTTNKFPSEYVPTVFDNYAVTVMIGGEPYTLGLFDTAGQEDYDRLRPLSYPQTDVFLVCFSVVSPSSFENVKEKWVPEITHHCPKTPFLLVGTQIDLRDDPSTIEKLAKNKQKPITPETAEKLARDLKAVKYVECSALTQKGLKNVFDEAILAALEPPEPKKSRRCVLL

A short description of assay [2]: Selectivity of IC50 for Rac1 GTPase activity to IC50 for Rac1b GTPase activity. In outline: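 Ratio of IC50s for inhibiting BODIPY-GTP binding to bacterially expressed GST-Rac1 and GST-Rac1b. Rac1 binding was stimulated by His6-Tiam1 DH/PH, while Rac1b used intrinsic exchange. Protein was pre-incubated 10 min at 20 °C in 20 mM Tris pH 8.6, 50 mM NaCl, 1 mM MgCl2, then BODIPY-GTP ± compound was added. Fluorescence (ex 485/em 538 nm) was read as maximal RFU at 40 min; means of ≥3 independent experiments.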

The test system of the next assay is HEK293. In words: Inhibition of Rac GTPase activation in Rac1b overexpressing human HEK293 cells at 50 uM after 5 mins by G-LISA assay. The format is cell-based. In outline: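 HEK293 cells overexpressing human Rac1b were grown 5 days in MEM with 10% FBS, L-glutamine and antibiotics. Cells were then exposed to compound or solvent for 5 min. Rac1b GTP loading was measured with a Rac activation kit using a Rac-specific antibody (G-LISA).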

Assay [3] deals with T2, Ras-related C3 botulinum toxin substrate 1 (Homo sapiens, UniProt P63000). In words: Inhibition of Rac1 GTPase activity assessed as incorporation of BODIPY-GTP after 40 mins by nucleotide binding competition assay.
Assay [4] has as its target T1, Cell division control protein 42 homolog. In words: Inhibition of Cdc42 GTPase activity assessed as incorporation of BODIPY-GTP after 40 mins by nucleotide binding competition assay. In outline: as §1
Target sequence in this assay (P60953 whole entry): as the sequence (P60953 whole entry, looked up) above
Assay [5] has as its target T2, Ras-related C3 botulinum toxin substrate 1. In words: Inhibition of Rac1b GTPase activity assessed as incorporation of BODIPY-GTP after 40 mins by nucleotide binding competition assay.

Take `C[n+]1cc2c3c(ccc2c2ccc4cc5c(cc4c21)OCO5)OCO3`: the values for the inhibition (in assay [1]; with HEK293) were 63% and 50%, respectively. For the same molecule, the Ratio IC50 in assay [2] is 13.

With `COc1cc2cc(-c3ccc4c(c3)OCO4)nc(C)c2cc1OC`, in assay [1], the inhibition came to 14%.

With `Nc1nc2c(ncn2[C@H]2O[C@@H](COP(=O)(O)OP(=O)(O)O)[C@H](O)[C@@H]2O)c(=O)[nH]1`, the results for the IC50 in assay [3], in assay [4] and in assay [5] were 2.7 µM, 1.4 µM and 1.8 µM, respectively.

On to `Oc1cc2c(cc1O)-c1cc3ccc(O)c(O)c3c[n+]1CC2`, for which the inhibition is > 100% in assay [1] and < 20% in the assay on HEK293. The IC50 in assay [4] came out at 6 µM.

With `COc1ccc2cc3[n+](cc2c1OC)CCc1cc2c(cc1-3)OCO2`, in assay [1], the inhibition worked out at 8%.

Take `Oc1cc2c(cc1O)C1Cc3ccc(O)c(O)c3CN1CC2` (centres undefined) [TETRAHYDROXYCANADINE HYDROCHLORIDE]: the IC50 in assay [4] is > 100 µM. Further, the inhibition with HEK293 is < 20%.

With `COc1cc2cc(-c3cccc(C(C)=O)c3)[n+](C)c(C)c2cc1OC`, the inhibition in assay [1] came to 7%.

Consider `Cc1c2cc(O)c(O)cc2cc(-c2ccc(O)c(O)c2)[n+]1C`, for which the inhibition in assay [1] is 12%.

For `COc1ccc2cc3[n+](cc2c1OC)CCc1cc(O)c(O)cc1-3`, the inhibition stood at 31% in assay [1] and 35% in the assay with HEK293. In addition, the IC50 in assay [3] is 63 µM; in assay [4] it was > 100 µM; in assay [5], 31 µM.

As to `COc1cc2cc(-c3cccc(C(C)=O)c3)nc(C)c2cc1OC`, in assay [1], the inhibition came out at 7%.

In the case of `COc1ccc2c(c1OC)CN1CCc3cc4c(cc3C1C2)OCO4` (racemic), the inhibition in assay [1] was 4%.

As for `COc1cc2cc(-c3ccc(O)c(O)c3)[n+](C)c(C)c2cc1OC`, the inhibition in assay [1] worked out at 5%.

Consider `Cc1nc(-c2ccc(O)c(O)c2)cc2cc(O)c(O)cc12`, for which the inhibition in assay [1] came out at 15%.

As for `COc1ccc2c(c1OC)C(c1ccccc1)N1CCc3cc4c(cc3C1C2)OCO4` (centres undefined), in assay [1], the inhibition is 9%.

In the case of `COc1ccc2c(c[n+](C)c3c4cc(O)c(O)cc4ccc23)c1OC`, the values for the inhibition (in assay [1]; in the assay with HEK293) were 38% and 39%, respectively. Further, in assay [4], the IC50 was determined as 73 µM.

Turning to `COc1cc2cc(-c3ccc(Cl)c(Cl)c3)nc(C)c2cc1OC`, the inhibition in assay [1] came to 5%.

Take `COc1cc2cc(-c3ccc(O)c(O)c3)nc(C)c2cc1OC`: the inhibition in assay [1] turned out to be 15%; in the assay with HEK293, 61%. In addition, the IC50 in assay [4] is > 100 µM.

Consider `COc1cc2cc(-c3ccc4ccccc4c3)nc(C)c2cc1OC`, for which the results for the inhibition (in assay [1]; in the assay with HEK293) were 29% and < 20%, respectively. Besides, in assay [4], the IC50 is > 100 µM.

As to `COc1cc2c(cc1OC)-c1cc3ccc(OC)c(OC)c3c[n+]1CC2`, in assay [1], the inhibition was 8%.

Turning to `COc1cc2cc(-c3ccc4c(c3)OCO4)[n+](C)c(C)c2cc1OC`, in assay [1], the inhibition was determined as 0.3%.

Take `COc1cc2cc3c4ccc(OC)c(OC)c4cc[n+]3c(C)c2cc1OC`: in assay [1], the inhibition is 23%.

Turning to `COc1ccc2c(c[n+](C)c3c4cc5c(cc4ccc23)OCO5)c1OC` [CHELERYTHRINE CHLORIDE], the inhibition was found to be 35% in assay [1] and 40% in the assay on HEK293. The IC50 was > 100 µM in assay [3], > 100 µM in assay [4] and 7 µM in assay [5]. For the same molecule, the Ratio IC50 in assay [2] is > 14.

For the molecule `C[n+]1cc2c(O)c(O)ccc2c2ccc3cc(O)c(O)cc3c21`, the inhibition is 73% in assay [1] and < 20% in the assay with HEK293.

With `Cc1c2cc(O)c(O)cc2cc2c3ccc(O)c(O)c3cc[n+]12`, the inhibition in assay [1] is 70%; with HEK293, < 20%. Further, the IC50 in assay [4] is 26 µM.
